Here are results for 17 compounds from ChEMBL document CHEMBL4196155 (J Med Chem, 2018).

Test [1] concerns the target T1, Melatonin receptor type 1A (Homo sapiens, UniProt P48039). As to the kind of experiment: Intrinsic agonist activity at human MT1 receptor expressed in […] NIH/3T3 cell membranes assessed as induction of G protein activation incubated for 30 mins by [35S]GTPgammaS binding assay relative to melatonin. The format is functional. The method in brief:
(§1)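 NIH3T3 membranes bearing cloned human MT1 or MT2 (15–25 μg protein) incubated 30 min at 30 °C with [35S]GTPγS 0.3–0.5 nM, GDP 50 μM, NaCl 100 mM, MgCl2 3 mM. […] Maximal stimulation above basal was divided by that of 100 nM MLT in the same experiment. Run in triplicate.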
On the technique in general: GTPγS resists hydrolysis and so accumulates on activated G proteins.

In test [2] the target is T2, Melatonin receptor type 1B (Homo sapiens) (UniProt P49286).
T2 sequence (whole entry): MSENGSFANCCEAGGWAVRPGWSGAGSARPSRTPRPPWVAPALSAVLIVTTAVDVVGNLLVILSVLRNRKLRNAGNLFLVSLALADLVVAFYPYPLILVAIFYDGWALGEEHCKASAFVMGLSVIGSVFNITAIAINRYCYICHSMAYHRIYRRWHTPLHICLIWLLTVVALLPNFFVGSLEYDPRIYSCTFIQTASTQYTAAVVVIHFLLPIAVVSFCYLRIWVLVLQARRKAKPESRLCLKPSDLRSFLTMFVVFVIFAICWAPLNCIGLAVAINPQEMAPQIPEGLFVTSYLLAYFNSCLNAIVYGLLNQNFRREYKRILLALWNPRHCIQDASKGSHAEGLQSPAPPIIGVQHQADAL
As to the kind of experiment: Intrinsic agonist activity at human MT2 receptor expressed in […] NIH/3T3 cell membranes assessed as induction of G protein activation incubated for 30 mins by [35S]GTPgammaS binding assay relative to melatonin. The format is functional. Put shortly:
as §1

For test [3], the system named is Oryctolagus cuniculus. As to the kind of experiment: Reduction in hypertonic saline solution-induced elevated intraocular pressure in New Zealand White rabbit at 1 mM dosed topically before hypertonic saline solution injection measured after 120 mins. The format is functional, organism-based. The method in brief:
(§2)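 Male SPF New Zealand albino rabbits, 2–2.5 kg, four per compound. 0.05 mL of 1 mM solution in 0.9% NaCl, 0.1% DMSO, 0.1% EtOH was dropped into one eye, vehicle into the other, before intravitreal 0.1 mL 5% hypertonic saline. IOP was read by tonometry after oxybuprocaine 0.2% once the rise had stabilised at 30–40 mm Hg, then after treatment. Analysis by 2-way ANOVA with Bonferroni.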

Test [4] deals with T3, Fatty-acid amide hydrolase 1 (Rattus norvegicus, UniProt P97612).
T3 sequence (P97612 whole entry): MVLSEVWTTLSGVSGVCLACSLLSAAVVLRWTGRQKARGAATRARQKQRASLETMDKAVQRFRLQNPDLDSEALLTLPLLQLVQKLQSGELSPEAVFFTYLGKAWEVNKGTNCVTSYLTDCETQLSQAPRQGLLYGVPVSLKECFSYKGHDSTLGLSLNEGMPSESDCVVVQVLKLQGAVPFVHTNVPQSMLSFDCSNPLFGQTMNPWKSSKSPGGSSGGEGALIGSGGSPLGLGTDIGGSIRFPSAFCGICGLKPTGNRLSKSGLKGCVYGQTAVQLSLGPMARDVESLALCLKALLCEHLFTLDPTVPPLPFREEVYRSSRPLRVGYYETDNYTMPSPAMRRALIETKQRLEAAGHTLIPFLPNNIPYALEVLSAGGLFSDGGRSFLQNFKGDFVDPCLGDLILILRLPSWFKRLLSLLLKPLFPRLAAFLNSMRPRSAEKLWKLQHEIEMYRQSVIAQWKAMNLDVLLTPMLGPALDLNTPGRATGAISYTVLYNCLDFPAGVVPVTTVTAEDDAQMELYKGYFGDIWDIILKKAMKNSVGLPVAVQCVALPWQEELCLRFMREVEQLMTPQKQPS
The test can be described thus: Inhibition of FAAH1 in Wistar rat brain homogenates using [3H]anandamide as substrate incubated for 30 mins by liquid scintillation counting method. Put shortly:
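Wistar rat brain homogenised in ice-cold Tris 50 mM pH 7.5 with 0.32 M sucrose, spun 1,000 × g 10 min at 4 °C; supernatant used. Homogenate (50 μg protein) incubated 30 min at 37 °C in Tris 50 mM pH 7.5, 0.05% fatty-acid-free BSA, 10 μM anandamide plus [3H]anandamide (20,000 cpm), varying compound concentrations, final DMSO 1%. Stopped with CHCl3/MeOH 1:1; aqueous [3H]ethanolamine counted. IC50 from at least two determinations.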

In test [5] the target is T1, Melatonin receptor type 1A. As to the kind of experiment: biochemical.
The target in test [6] is T4, Melatonin receptor type 1B (Homo sapiens, UniProt P49286).
T4 sequence (P49286 whole entry): T2 sequence (whole entry)
As to the kind of experiment: biochemical.

Test [7] relates to Oryctolagus cuniculus. The test can be described thus: Reduction in hypertonic saline solution-induced elevated intraocular pressure in New Zealand White rabbit at 1 mM dosed topically before hypertonic saline solution injection measured after 60 mins. The format is functional, organism-based. Put shortly:
as §2

Test [8] relates to Oryctolagus cuniculus. The test can be described thus: Reduction in hypertonic saline solution-induced elevated intraocular pressure in New Zealand White rabbit at 1 mM dosed topically before hypertonic saline solution injection measured after 240 mins. The format is functional, organism-based. The method in brief: as §2

Calls of active or inactive are those of the source. No cut-off for these calls is given here.

By IC50 is commonly meant the concentration that inhibits the measured activity by half. Low values mean higher potency, high ones lower potency. Usually Ki stands for a dissociation constant, usually derived from enzyme kinetics or from competition with a known ligand. Low readings indicate tighter binding, high ones weaker binding.

T1 sequence (P48039 whole entry): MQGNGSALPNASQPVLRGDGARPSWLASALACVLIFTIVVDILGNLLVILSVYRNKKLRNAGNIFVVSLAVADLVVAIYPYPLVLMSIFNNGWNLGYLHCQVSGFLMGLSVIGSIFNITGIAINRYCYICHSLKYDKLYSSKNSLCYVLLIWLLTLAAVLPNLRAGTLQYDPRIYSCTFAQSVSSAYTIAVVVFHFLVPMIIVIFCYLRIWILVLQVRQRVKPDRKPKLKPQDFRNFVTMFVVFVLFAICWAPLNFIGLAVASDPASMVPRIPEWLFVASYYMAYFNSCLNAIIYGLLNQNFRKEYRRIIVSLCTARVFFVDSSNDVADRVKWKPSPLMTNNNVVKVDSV

Regarding `CC(=O)NCCN(C)c1cccc(OCCCCCCNC(=O)Oc2cccc(-c3cccc(C(N)=O)c3)c2)c1`, the Intrinsic activity in test [1] was 0.79; in test [2], 1.01. The outcome in test [3] was Active. Besides, in test [4], the midpoint of inhibition, the IC50, lay at 0.43 nM. Besides, the Ki is 38.9 nM in test [5] and 15.5 nM in test [6]. Moreover, the result in test [7] was inactive.
On to `CC(=O)NCCN(C)c1cccc(OCCCCN)c1`, for which the Intrinsic activity in test [1] was determined as 0.32; in test [2], 0.35. The Ki was 3090 nM in test [5] and 12900 nM in test [6].
In the case of `CC(=O)NCCc1c[nH]c2ccc(OCCCCCCCCNC(=O)Oc3cccc(-c4ccccc4)c3)cc12`, the Intrinsic activity was 0.73 in test [1] and 0.53 in test [2]. For the same compound, the result in test [8] and in test [3] was inactive. The IC50 in test [4] is 4 nM. In addition, the Ki was 4.9 nM in test [5] and 6.31 nM in test [6]. Also, the result in test [7] was Active.
Consider `CC(=O)NCCN(C)c1cccc(OCCCCCCOc2cccc(OC(=O)NC3CCCCC3)c2)c1`, for which the Intrinsic activity in test [1] and in test [2] was 0.71 in each case. For the same compound, in test [4], the IC50 stood at 197 nM. The Ki is 27.5 nM in test [5] and 295 nM in test [6].
For `CC(=O)NCCN(C)c1cccc(OCCCCNC(=O)Oc2cccc(-c3ccccc3)c2)c1`, the values for the Intrinsic activity in test [1] and in test [2] were 0.64 and 0.39, respectively. In test [4], this compound showed an IC50 of 1.45 nM. For the same compound, the inhibition constant Ki is 12.9 nM in test [5] and 44.7 nM in test [6].
Consider `CC(=O)NCCN(C)c1cccc(OCCCCCCNC(=O)Oc2cccc(-c3cccc(O)c3)c2)c1`, for which the Intrinsic activity was found to be 0.89 in test [1] and 0.94 in test [2]. Also, the result in test [3] was Active. The compound also yielded a half-inhibitory concentration (IC50) in test [4] of 0.36 nM. In addition, the values for the Ki in test [5] and in test [6] were 29.5 nM and 26.9 nM, respectively. Further, the result in test [7] was inactive.
Consider `CC(=O)NCCc1c(Br)[nH]c2ccc(OCCCCCCNC(=O)Oc3cccc(-c4ccccc4)c3)cc12`, for which the results for the Intrinsic activity in test [1] and in test [2] were 0.73 and 0.97, respectively. Moreover, the outcome in test [8] and in test [3] was Active. This compound registered an IC50 in test [4] of 0.85 nM. Further, the Ki in test [5] is 0.776 nM; in test [6] it was 1.7 nM.
On to `CCC(=O)NCCN(C)c1cccc(OCCCCCCNC(=O)Oc2cccc(-c3ccccc3)c2)c1`, for which the Intrinsic activity worked out at 0.77 in test [1] and 0.88 in test [2]. Moreover, in test [4], the IC50 is 3.07 nM. In addition, the Ki in test [5] was 16.2 nM; in test [6], 19.1 nM.
Regarding `COc1ccc2[nH]cc(CCNC(C)=O)c2c1`, in test [3], the outcome was inactive. Further, the outcome in test [7] was Active.
In the case of `CC(=O)NCCN(C)c1cccc(OCCCCCCN)c1`, the Intrinsic activity in test [1] worked out at 0.34; in test [2], 0.08. Also, the Ki was 447 nM in test [5] and 398 nM in test [6].
`NC(=O)c1cccc(-c2cccc(OC(=O)NC3CCCCC3)c2)c1`: the outcome in test [3] was inactive. Further, in test [7], the result was Active.
As for `CC(=O)NCCN(C)c1cccc(OCCCCOc2cccc(OC(=O)NC3CCCCC3)c2)c1`, the Intrinsic activity in test [1] was determined as 0.07; in test [2], 0.05. The IC50 in test [4] is 184 nM. Besides, the Ki in test [5] is 34.7 nM; in test [6], 53.7 nM.
For `CC(=O)NCCN(C)c1cccc(OCCCCCCCCNC(=O)Oc2cccc(-c3ccccc3)c2)c1`, the Intrinsic activity came to 0.85 in test [1] and 0.96 in test [2]. Moreover, in test [3], the result was Active. The compound further gave a half-inhibitory concentration (IC50) in test [4] of 0.63 nM. Besides, the inhibition constant (Ki) in test [5] is 31.6 nM; in test [6], 32.4 nM. For the same compound, the outcome in test [7] was inactive.
For `CC(=O)NCCc1c[nH]c2ccc(OCCCCCCNC(=O)Oc3cccc(-c4ccccc4)c3)cc12`, the Intrinsic activity is 0.73 in test [1] and 1.02 in test [2]. Moreover, the outcome in test [8] and in test [3] was inactive. The same compound had an IC50 in test [4] of 2.38 nM. Moreover, the inhibitory constant (Ki) is 6.03 nM in test [5] and 4.57 nM in test [6]. For the same compound, in test [7], the outcome was Active.
On to `CC(=O)NCCN(C)c1cccc(OCCCCOc2cccc(O)c2)c1`, for which the Intrinsic activity is 0.27 in test [1] and 0.18 in test [2]. Besides, the results for the Ki in test [5] and in test [6] were 186 nM and 603 nM, respectively.
On to `CC(=O)NCCN(C)c1cccc(OCCCCCCOc2cccc(O)c2)c1`, for which the Intrinsic activity stood at 0.62 in test [1] and 0.57 in test [2]. For the same compound, the inhibition constant Ki in test [5] was 58.9 nM; in test [6] it was 331 nM.
Consider `CC(=O)NCCN(C)c1cccc(OCCCCCCNC(=O)Oc2cccc(-c3ccccc3)c2)c1`, for which the Intrinsic activity in test [1] was found to be 0.7; in test [2], 0.75. Also, half-maximal inhibition in test [4] (IC50) required 1.34 nM. The inhibition constant (Ki) in test [5] was 21.4 nM; in test [6], 33.1 nM.
